IC50 and MIC data for 13 molecules are collected here from ChEMBL document CHEMBL4316643, “Sesquiterpenes from an Eastern African Medicinal Mushroom Belonging to the Genus Sanghuangporus” (J Nat Prod, 2019).

pIC50: −log10 of the molar value. Values after ≈ are worked out from the molar mass of the structure shown. Active and inactive are the calls of the source. No cut-off for these calls is given here.

The first test has as its system L929. In words: Cytotoxicity in mouse L929 cells. It counts as functional, cell-based. Conditions: Mus musculus, L929; read-out: IC50. The essentials: (§1)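 In vitro cytotoxicity against mouse fibroblast L929 and HeLa-derived KB-3.1 cells; serial dilutions from a starting concentration of 37 μg/mL; IC50 determined.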
In general, pIC50 refers to the negative decadic logarithm of the IC50, by convention in mol/L. Regarding `C=C1CCC[C@@](C)(CO)[C@@H]1CCc1ccoc1`, the negative logarithm of the IC50 (pIC50) is 4.22.
Same read-out and setting: the result for `C/C(=C\c1csc(C)n1)[C@@H]1C[C@@H]2O[C@]2(C)CCC[C@H](C)[C@H](O)[C@@H](C)C(=O)C(C)(C)[C@@H](O)CC(=O)O1` [PATUPILONE] reads 8.56.
As for `C=C1CCCC(C)(C)[C@@H]1CC/C(=C/CO)CO`, the negative logarithm of the IC50 (pIC50) was 3.93.

Still in this test, the particulars now being: l929.
With `C=C1CCC[C@@](C)(CO)[C@@H]1CC/C(=C/CO)CO`, the IC50 entry is “Not Active”.
Consider `C=C1CCC[C@@](C)(C(=O)O)[C@@H]1CCc1ccoc1`, for which the IC50 entry was “Not Active”.
For the molecule `O=C(O)/C=C/c1ccc(O)cc1` [COUMARIC ACID], the IC50 result was “Not Active”.

For the next test, the system named is Micrococcus luteus. In words: Antimicrobial activity against Micrococcus luteus DSM 1790 by serial dilution assay.
Settings: not given
It counts as functional.
The term MIC denotes the lowest concentration that inhibits growth of the organism. For the molecule `CC1=CC[C@H]([C@@](C)(O)[C@@H](O)[C@@H](O)/C=C(\C)C(=O)O)CC1`, the MIC result was “inactive”.
Consider `CC1=CC[C@H]([C@@](C)(O)[C@@H](O)C/C=C(\C)C(=O)O)CC1`, for which the MIC result was “inactive”.
Turning to `C=C([C@H]1CC=C(C)CC1)[C@H](O)[C@@H](O)/C=C(\C)C(=O)O`, the MIC result was “inactive”.
For `C=C1CCC[C@@](C)(CO)[C@@H]1CC/C(=C/CO)CO`, the MIC entry was “inactive”.
On the same count and under the same terms, the result for `C=C1CCC[C@@](C)(C(=O)O)[C@@H]1CCc1ccoc1` reads “inactive”; that for `CN(C)[C@@H]1C(O)=C(C(N)=O)C(=O)[C@@]2(O)C(O)=C3C(=O)c4c(O)cccc4[C@@](C)(O)[C@H]3[C@H](O)[C@@H]12` [OXYTETRACYCLINE], 0.4 µg/mL (≈ 0.869 µM); that for `O=C(O)/C=C/c1ccc(O)cc1` [COUMARIC ACID], “inactive”.
The same measure, in the same setting: the result for `C=C1CCCC(C)(C)[C@@H]1CC/C(=C/CO)CO` reads 100 µg/mL (≈ 420 µM).

The subject of the next test is Bacillus subtilis. Briefly: Antimicrobial activity against Bacillus subtilis DSM 10 by serial dilution assay.
Settings: not given
Type of test: functional.
As to `O=C(O)c1cn(C2CC2)c2cc(N3CCNCC3)c(F)cc2c1=O` [CIPROFLOXACIN], 3.1 µg/mL (≈ 9.36 µM) was the least that counted as inhibitory (MIC).
`CC1=CC[C@H]([C@@](C)(O)[C@@H](O)[C@@H](O)/C=C(\C)C(=O)O)CC1`: the MIC entry is “inactive”.
Regarding `CC1=CC[C@H]([C@@](C)(O)[C@@H](O)C/C=C(\C)C(=O)O)CC1`, the MIC entry is “inactive”.
`C=C1CCC[C@@](C)(CO)[C@@H]1CCc1ccoc1` displayed a minimum inhibitory concentration (MIC) of 75 µg/mL (≈ 320 µM).
In the case of `C=C([C@H]1CC=C(C)CC1)[C@H](O)[C@@H](O)/C=C(\C)C(=O)O`, the MIC entry is “inactive”.
With `C=C1CCC[C@@](C)(CO)[C@@H]1CC/C(=C/CO)CO`, the MIC result was “inactive”.
On the same count and under the same terms, the result for `C=C1CCC[C@@](C)(C(=O)O)[C@@H]1CCc1ccoc1` reads 75 µg/mL (≈ 302 µM); that for `O=C(O)/C=C/c1ccc(O)cc1` [COUMARIC ACID], “inactive”.
The same measure, in the same setting: the result for `C=C1CCCC(C)(C)[C@@H]1CC/C(=C/CO)CO` reads 100 µg/mL (≈ 420 µM).

In the next test the test system is Mucor hiemalis. Briefly: Antimicrobial activity against Mucor hiemalis DSM 2656 by serial dilution assay. Type of test: functional.
Settings: not given
The essentials:
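Serial dilution MIC assay in 96-well plates using YM medium for the filamentous fungus; starting concentration 300 μg/mL.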
As for `CC1=CC[C@H]([C@@](C)(O)[C@@H](O)[C@@H](O)/C=C(\C)C(=O)O)CC1`, the MIC result is “inactive”.
Consider `CC1=CC[C@H]([C@@](C)(O)[C@@H](O)C/C=C(\C)C(=O)O)CC1`, for which the MIC came out at 50 µg/mL (≈ 186 µM).
The same measure, in the same setting: the result for NYSTATIN reads 16.7 µg/mL; that for `C=C([C@H]1CC=C(C)CC1)[C@H](O)[C@@H](O)/C=C(\C)C(=O)O`, 100 µg/mL (≈ 375 µM).
The molecule `C=C1CCC[C@@](C)(CO)[C@@H]1CC/C(=C/CO)CO` displayed an MIC of 50 µg/mL (≈ 197 µM).
As to `C=C1CCC[C@@](C)(C(=O)O)[C@@H]1CCc1ccoc1`, the minimal inhibitory concentration (MIC) worked out at 50 µg/mL (≈ 201 µM).
`O=C(O)/C=C/c1ccc(O)cc1` [COUMARIC ACID] displayed an MIC of 50 µg/mL (≈ 305 µM).
Same read-out and setting: the result for `C=C1CCCC(C)(C)[C@@H]1CC/C(=C/CO)CO` reads 25 µg/mL (≈ 105 µM).

For a further test, the system named is Staphylococcus aureus. Briefly: Antimicrobial activity against Staphylococcus aureus DSM 346 by serial dilution assay. Type of test: functional.
Settings: not given
As to `CC1=CC[C@H]([C@@](C)(O)[C@@H](O)[C@@H](O)/C=C(\C)C(=O)O)CC1`, the MIC entry is “inactive”.
As for `CC1=CC[C@H]([C@@](C)(O)[C@@H](O)C/C=C(\C)C(=O)O)CC1`, the MIC result was “inactive”.
Same read-out and setting: the result for `C=C([C@H]1CC=C(C)CC1)[C@H](O)[C@@H](O)/C=C(\C)C(=O)O` reads 100 µg/mL (≈ 375 µM); that for `C=C1CCC[C@@](C)(CO)[C@@H]1CC/C(=C/CO)CO`, “inactive”.
As to `C=C1CCC[C@@](C)(C(=O)O)[C@@H]1CCc1ccoc1`, the MIC entry is “inactive”.
For `CN(C)[C@@H]1C(O)=C(C(N)=O)C(=O)[C@@]2(O)C(O)=C3C(=O)c4c(O)cccc4[C@@](C)(O)[C@H]3[C@H](O)[C@@H]12` [OXYTETRACYCLINE], the MIC turned out to be 0.4 µg/mL (≈ 0.869 µM).
The same measure, in the same setting: the result for `O=C(O)/C=C/c1ccc(O)cc1` [COUMARIC ACID] reads “inactive”; that for `C=C1CCCC(C)(C)[C@@H]1CC/C(=C/CO)CO`, 100 µg/mL (≈ 420 µM).

In another test the test system is KB 3-1. Briefly: Cytotoxicity in human KB 3.1 cells. Type of test: functional, cell-based. Conditions: Homo sapiens, KB 3-1; read-out: IC50. The essentials: as §1
Take `C=C1CCC[C@@](C)(CO)[C@@H]1CCc1ccoc1`: the negative logarithm of the IC50 (pIC50) was 4.56.
Take `C=C([C@H]1CC=C(C)CC1)[C@H](O)[C@@H](O)/C=C(\C)C(=O)O`: the pIC50 is 3.76.
For `C=C1CCC[C@@](C)(C(=O)O)[C@@H]1CCc1ccoc1`, the negative logarithm of the IC50 (pIC50) is 3.85.
Same read-out and setting: the result for `C/C(=C\c1csc(C)n1)[C@@H]1C[C@@H]2O[C@]2(C)CCC[C@H](C)[C@H](O)[C@@H](C)C(=O)C(C)(C)[C@@H](O)CC(=O)O1` [PATUPILONE] reads 10.19; that for `C=C1CCCC(C)(C)[C@@H]1CC/C(=C/CO)CO`, 4.10.

Staying with this test, now noted: kb 3-1.
Turning to `C=C1CCC[C@@](C)(CO)[C@@H]1CC/C(=C/CO)CO`, the IC50 entry is on record as “Not Active”.
The same measure, in the same setting: the result for `O=C(O)/C=C/c1ccc(O)cc1` [COUMARIC ACID] reads “Not Active”.

In a further test the test system is Mycolicibacterium smegmatis. In words: Antimicrobial activity against Mycobacterium smegmatis DSM 43524 by serial dilution assay.
Settings: not given
Type of test: functional.
As for `CC1=CC[C@H]([C@@](C)(O)[C@@H](O)[C@@H](O)/C=C(\C)C(=O)O)CC1`, the MIC entry was “inactive”.
With `CC1=CC[C@H]([C@@](C)(O)[C@@H](O)C/C=C(\C)C(=O)O)CC1`, the MIC result is “inactive”.
The molecule `NC[C@H]1O[C@H](O[C@H]2[C@H](O)[C@@H](O[C@H]3O[C@H](CO)[C@@H](O)[C@H](N)[C@H]3O)[C@H](N)C[C@@H]2N)[C@H](O)[C@@H](O)[C@@H]1O` [KANAMYCIN] registered a minimum inhibitory concentration (MIC) of 0.4 µg/mL (≈ 0.826 µM).
For the molecule `C=C([C@H]1CC=C(C)CC1)[C@H](O)[C@@H](O)/C=C(\C)C(=O)O`, the MIC entry was “inactive”.
Still for that read-out and setting: the result for `C=C1CCC[C@@](C)(CO)[C@@H]1CC/C(=C/CO)CO` reads “inactive”.
Same read-out and setting: the result for `C=C1CCC[C@@](C)(C(=O)O)[C@@H]1CCc1ccoc1` reads “inactive”.
On the same count and under the same terms, the result for `O=C(O)/C=C/c1ccc(O)cc1` [COUMARIC ACID] reads “inactive”; that for `C=C1CCCC(C)(C)[C@@H]1CC/C(=C/CO)CO`, “inactive”.
